Data set [1] has as its target T1, Potassium voltage-gated channel subfamily KQT member 1 (Cavia porcellus, UniProt O70344).
T1 sequence (O70344 whole entry): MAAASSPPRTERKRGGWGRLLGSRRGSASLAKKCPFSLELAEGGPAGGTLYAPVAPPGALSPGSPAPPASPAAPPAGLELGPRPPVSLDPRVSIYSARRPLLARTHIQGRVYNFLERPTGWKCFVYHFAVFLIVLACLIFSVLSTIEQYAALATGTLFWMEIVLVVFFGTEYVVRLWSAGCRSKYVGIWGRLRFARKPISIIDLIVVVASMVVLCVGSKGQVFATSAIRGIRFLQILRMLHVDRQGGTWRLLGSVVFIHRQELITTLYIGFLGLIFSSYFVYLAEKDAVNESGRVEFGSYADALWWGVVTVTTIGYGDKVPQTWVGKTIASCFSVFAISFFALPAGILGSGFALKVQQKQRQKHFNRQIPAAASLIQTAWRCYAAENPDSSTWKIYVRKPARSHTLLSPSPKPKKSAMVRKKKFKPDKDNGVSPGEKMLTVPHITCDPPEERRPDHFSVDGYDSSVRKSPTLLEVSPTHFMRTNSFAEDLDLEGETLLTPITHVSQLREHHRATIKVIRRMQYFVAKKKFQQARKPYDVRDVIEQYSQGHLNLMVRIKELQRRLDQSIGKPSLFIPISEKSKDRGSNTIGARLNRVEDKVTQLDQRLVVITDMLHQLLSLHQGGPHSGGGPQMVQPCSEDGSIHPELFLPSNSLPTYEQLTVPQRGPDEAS
Description: Molar concentration required to inhibit 50% of the activating delayed-rectifier K+ current in isolated guinea pig ventricular myocytes. A digest of the protocol: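 Native IKs recorded by voltage clamp in isolated guinea pig ventricular myocytes, with ionic solutions and voltage protocol designed to isolate IKs from other currents.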

The nature of data set [2]: Compound was evaluated for half life period when administered intravenously. Format: ADME, organism-based. The following applies: in vivo, iv. A digest of the protocol: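 Half-life was determined in rats after intravenous administration.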
The nature of data set [3]: Bioavailability in rat. Format: ADME, organism-based. The following applies: in vivo. A digest of the protocol:
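Rats were dosed orally and screened for plasma drug levels. Compounds reaching plasma concentrations of >75 nM were then tested individually for oral bioavailability by standard methods.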

IC50, half-life and bioavailability data for 27 compounds are collected here from ChEMBL document CHEMBL1134672, “Design and synthesis of 4-substituted benzamides as potent, selective, and orally bioavailable I(Ks) blockers” (J Med Chem, 2001).

Usually IC50 stands for the point on the concentration scale where inhibition reaches its midpoint. As for `CCCCCCOc1ccc(C(=O)NC2CCC(C)(C)C2)cc1` (stereo unspecified), in data set [1], half-maximal inhibition (IC50) was put at 360 nM.
The compound `CCCCCCOc1ccc(C(=O)N2CCC(C(C)(C)C)C2)cc1` (stereo unspecified) showed a concentration for half-maximal inhibition (IC50) in data set [1] greater than 3000 nM.
`CCCCCCOc1ccc(C(=O)CCN2CCCCC2)cc1` yielded a concentration for half-maximal inhibition (IC50) in data set [1] of 4000 nM.
Still for that read-out and setting: next, `CCCCCCOc1ccc(C(=O)NCCC(C)(C)C)cc1`: 250 nM; `CCCCCCOc1ccc(C(=O)NCCN(CC)CC)cc1`: 3500 nM.
For `CC(C)(C)CCNC(=O)c1ccc(-c2nc(-c3ccccc3)no2)cc1`, the 50% inhibitory concentration (IC50) in data set [1] turned out to be 130 nM.
Still for that read-out and setting: the same measure for `CCCCc1noc(-c2ccc(C(=O)NCCC(C)(C)C)cc2)n1`: 23 nM; for `CCCCCCOc1ccc(C(=O)NCC2CCCC(C)(C)C2)cc1` (stereo unspecified): 370 nM.
Consider `CC(C)(C)CCNC(=O)c1ccc(-c2ccccc2)cc1`, for which the concentration for half-maximal inhibition (IC50) in data set [1] was 540 nM.
For orientation: half-life means the time needed for the level to fall by half in the phase considered. A word on the bioavailability: it is the share of a dose that reaches the circulation, judged against a reference dose that is usually intravenous. In the case of `CCCCc1noc(-c2ccc(C(=O)NC[C@H]3CCCC3(C)C)cc2)n1`, the half-life in data set [2] turned out to be 4.2 h. Besides, in data set [3], the bioavailability was less than 1%. The same compound registered an IC50 in data set [1] of 2 nM.
As for `CN1C(=O)[C@H](NC(=O)/C=C/c2ccc(Cl)cc2Cl)N=C(c2ccccc2)c2ccccc21`, 31 nM corresponded to half-maximal inhibition in data set [1] (IC50).
On the same count and under the same terms, the same measure for `CCCCc1noc(-c2ccc(C(=O)NC[C@@H]3CCCC3(C)C)cc2)n1`: 9 nM; for `CCCCCCOc1ccc(C(=O)NC2CCCC2(C)C)cc1` (stereo unspecified): greater than 30000 nM.
As for `CCN(CC)C(=O)COc1ccc(C(C)(C)CC(C)(C)C)cc1`, the IC50 in data set [1] came out at 5000 nM.
In the case of `CC(C)(C)CCNC(=O)c1ccc(-n2ccc3ccccc32)cc1`, the IC50 in data set [1] amounted to 260 nM.
As for `CCCCCCOc1ccc(C(=O)NCC2CCCC2(C)C)cc1` (single isomer, unassigned; form 1), the IC50 in data set [1] came out at 710 nM.
Still for that read-out and setting: next, `CCCc1noc(-c2ccc(C(=O)NCC3CCCC3(C)C)cc2)n1` (single isomer, unassigned; form 1): 27 nM.
`CC1(C)CCCC1CNC(=O)c1ccc(-c2nc(CC3CC3)no2)cc1` (single isomer, unassigned; form 1): the half-inhibitory concentration (IC50) in data set [1] amounted to 23 nM.
Take `CC1(C)CCCC1CNC(=O)c1ccc(-c2noc(CCC(F)(F)F)n2)cc1` (single isomer, unassigned; form 1): in data set [1], half-maximal inhibition (IC50) was put at 27 nM.
Consider `CCCCCCOc1ccc(C(=O)NCC2CCCC2(C)C)cc1` (single isomer, unassigned; form 2), for which the concentration for half-maximal inhibition (IC50) in data set [1] worked out at 160 nM.
As to `CCCc1noc(-c2ccc(C(=O)NCC3CCCC3(C)C)cc2)n1` (single isomer, unassigned; form 2), in data set [1], the concentration for half-maximal inhibition (IC50) is 10 nM.
Turning to `CC1(C)CCCC1CNC(=O)c1ccc(-c2nc(CC3CC3)no2)cc1` (single isomer, unassigned; form 2), in data set [1], the half-maximal inhibitory concentration (IC50) turned out to be 18 nM.
Regarding `CC1(C)CCCC1CNC(=O)c1ccc(-c2noc(CCC(F)(F)F)n2)cc1` (single isomer, unassigned; form 2), the half-life in data set [2] worked out at 3.2 h. The compound further had a bioavailability in data set [3] of 23%. In data set [1], this compound showed a 50% inhibitory concentration (IC50) of 40 nM.
In turn, `CCCCCCOc1ccc(C(=O)NCC2CCCCC2(C)C)cc1` (stereo in doubt; 13(A)) registered an IC50 in data set [1] of 1400 nM.
In turn, `CCCCCCOc1ccc(C(=O)NCC2CCCCC2(C)C)cc1` (stereo in doubt; 13(B)) gave an IC50 in data set [1] greater than 3000 nM.
As to `Cc1noc(-c2ccc(C(=O)NCC3CCCC3(C)C)cc2)n1` (stereo in doubt; 21(A)), 220 nM corresponded to half-maximal inhibition in data set [1] (IC50).
With `Cc1noc(-c2ccc(C(=O)NCC3CCCC3(C)C)cc2)n1` (stereo in doubt; 21(B)), half-maximal inhibition in data set [1] (IC50) was put at 580 nM.
